Data set [1] in a line: AUC(0 to last) in Sprague-Dawley rat at 10 mg/kg, po administered via gavage measured under fasted conditions by LC-MS/MS analysis. Type of data set: ADME, organism-based. The arrangement: time 0 - last, dose 10 mg/kg, route oral. The following applies: plasma. In outline:
(§1)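 Fasted male Sprague-Dawley rats (280–330 g) received 0.1, 1, 10 or 30 mg/kg by oral gavage in 50 mM HEPES buffered saline, pH 7.4. Blood drawn at 0.25–24 h into heparin/NEM tubes; plasma analyzed by LC-MS/MS. Cmax taken as observed. AUC by linear trapezoidal rule with extrapolation by λz. Cl/F and Vd/F reported. Mean ± S.D., n = 4–9.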

Data set [2] can be described thus: Volume of distribution in Sprague-Dawley rat at 1 mg/kg, iv administered as bolus injection measured under fasted conditions by LC-MS/MS analysis. It is filed as ADME, organism-based. More on the design: dose 1 mg/kg, route intravenous. The conditions noted are these: in vivo. In outline: (§2)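 Jugular-cannulated male Sprague-Dawley rats, 280–330 g, fasted overnight to 4 h post-dose. Single dose in 50 mM HEPES-buffered saline pH 7.4, by oral gavage or as tail-vein i.v. bolus. Blood into heparin/NEM tubes at 0–24 h. Plasma measured by LC-MS/MS; noncompartmental analysis; Tmax observed; Vd = dose/(AUCinf·λz).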

Data set [3] can be described thus: Oral bioavailability in Sprague-Dawley rat at 0.1 mg/kg administered via gavage measured under fasted conditions by LC-MS/MS analysis. Type of data set: ADME, organism-based. The conditions noted are these: in vivo.
Data set [4] is described as follows: Phase 2 metabolic stability in rat liver microsomes assessed as compound remaining at 10 uM measured for 1 hr by LC-MS/MS analysis in absence of cofactors. It is filed as ADME. The conditions noted are these: read-out: Stability. In outline: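 Glucuronidation in liver microsomes of the named species, 0.5 mg/ml protein, compound at 10 μM final, in 50 mM Tris-HCl pH 7.5 with 8 mM MgCl2 and 25 μg/ml alamethicin. Preincubated at 37°C, then started with 2 mM UDPGA (final); cofactor-free controls run alongside. Duplicate reactions, sampled up to 1 h, quenched with cold acetonitrile plus internal standard; disappearance followed by LC-MS/MS.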
A general note: Liver microsomes are vesicles of endoplasmic reticulum, rich in cytochrome P450 enzymes.

The nature of data set [5]: Apparent volume of distribution in Sprague-Dawley rat at 1 mg/kg, po administered via gavage measured under fasted conditions by LC-MS/MS analysis. More on the design: dose 1 mg/kg, route oral. Type of data set: ADME, organism-based. The conditions noted are these: in vivo. Summed up: as §1
Data set [6] is described as follows: Volume of distribution in Sprague-Dawley rat at 0.1 mg/kg, iv administered as bolus injection measured under fasted conditions by LC-MS/MS analysis. More on the design: dose 0.1 mg/kg, route intravenous. Type of data set: ADME, organism-based. The following applies: in vivo. In outline:
as §2

Data set [7] can be described thus: Tmax in Sprague-Dawley rat at 10 mg/kg, po administered via gavage measured under fasted conditions by LC-MS/MS analysis. Type of data set: ADME, organism-based. More on the design: dose 10 mg/kg, route oral. The conditions noted are these: in vivo. Summed up:
as §2

Data set [8] in a line: Phase 2 metabolic stability in monkey liver microsomes assessed as compound remaining at 10 uM measured for 1 hr by LC-MS/MS analysis. It is filed as ADME, Macaca mulatta. The conditions noted are these: rhesus monkey, read-out: Stability. Summed up: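 For glucuronidation, compound was preincubated at 37°C in 50 mM Tris-HCl, pH 7.5, with 0.5 mg/ml liver microsomes, 8 mM MgCl2 and 25 µg/ml alamethicin. Reactions were started in duplicate with 2 mM UDPGA (final). Samples were taken up to 1 h, quenched with acetonitrile containing internal standard, and compound disappearance was measured by LC-MS/MS.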

A short description of data set [9]: Half life in Sprague-Dawley rat at 10 mg/kg, po administered via gavage measured under fed conditions by LC-MS/MS analysis. Type of data set: ADME, organism-based. The arrangement: dose 10 mg/kg, route oral. The conditions noted are these: in vivo.
The nature of data set [10]: AUC(0 to last) in Sprague-Dawley rat at 30 mg/kg, po administered via gavage measured under fasted conditions by LC-MS/MS analysis. The following applies: plasma. It is filed as ADME, organism-based. The arrangement: time 0 - last, dose 30 mg/kg, route oral. In outline:
as §1

The nature of data set [11]: Tmax in Sprague-Dawley rat at 30 mg/kg, po administered via gavage measured under fasted conditions by LC-MS/MS analysis. It is filed as ADME, organism-based. More on the design: dose 30 mg/kg, route oral. The conditions noted are these: in vivo. In outline:
as §2

Data set [12] can be described thus: Apparent volume of distribution in Sprague-Dawley rat at 10 mg/kg, po administered via gavage measured under fasted conditions by LC-MS/MS analysis. Type of data set: ADME, organism-based. More on the design: dose 10 mg/kg, route oral. The following applies: in vivo. In outline:
as §1

The nature of data set [13]: Half life in Sprague-Dawley rat at 0.1 mg/kg, iv administered as bolus injection measured under fasted conditions by LC-MS/MS analysis. Type of data set: ADME, organism-based. The arrangement: dose 0.1 mg/kg, route intravenous. The following applies: in vivo.
Data set [14] can be described thus: Apparent volume of distribution in Sprague-Dawley rat at 0.1 mg/kg, po administered via gavage measured under fasted conditions by LC-MS/MS analysis. It is filed as ADME, organism-based. The arrangement: dose 0.1 mg/kg, route oral. The following applies: in vivo. In outline: as §1
A short description of data set [15]: Apparent volume of distribution in cynomolgus monkey at 5 mg/kg, po by LC-MS/MS analysis. Type of data set: ADME, organism-based, Macaca fascicularis. The arrangement: dose 5 mg/kg, route oral. The conditions noted are these: in vivo. In outline:
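Cynomolgus monkeys (n = 3) dosed orally at a nominal 5 mg/kg in TCEP-treated 50 mM HEPES solution. Blood taken via iliac or femoral arterial cannula up to 9 days into heparin/NEM tubes. Plasma analyzed by LC-MS/MS. Cl/F and Vd/F derived noncompartmentally.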

A short description of data set [16]: Cmax in Sprague-Dawley rat liver at 10 mg/kg/day, po administered for 5 days measured per gm of tissue by LC-MS/MS analysis. It is filed as ADME, organism-based. More on the design: dose 10 mg/kg/day, route oral. In outline:
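Male Sprague-Dawley rats were dosed orally with 10 mg/kg/day, either once or daily for 5 days; n = 4 per group. Blood was taken by cardiac puncture and liver, kidney, brain and sciatic nerve were collected at 0–8 h post-dose. Tissues were homogenized in PBS containing NEM at equal volume per gram. NEM-derivatized analyte was extracted with methanol and quantified by LC-MS/MS (1–5000 ng/ml). Cmax is the observed value.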

A short description of data set [17]: Half life in Sprague-Dawley rat at 0.1 mg/kg, po administered via gavage measured under fasted conditions by LC-MS/MS analysis. More on the design: dose 0.1 mg/kg, route oral. Type of data set: ADME, organism-based. The conditions noted are these: in vivo.
The nature of data set [18]: Phase 1 metabolic stability in dog liver microsomes assessed as compound remaining at 10 uM measured for 1 hr by LC-MS/MS analysis in absence of cofactors. It is filed as ADME, Canis lupus familiaris. The following applies: read-out: Stability. In outline:
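Cofactor-free controls were run for each microsomal incubation: 0.5 mg/ml liver microsomes with 10 µM compound, omitting cofactors, so that cofactor-independent degradation could be measured. Samples were taken up to 1 h, quenched with acetonitrile containing internal standard, and the percent remaining was determined by LC-MS/MS.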

Data set [19] can be described thus: Protein binding in cynomolgus monkey serum at 10 uM after 1 hr by LC-MS/MS analysis. It is filed as ADME, Macaca fascicularis. The following applies: read-out: PB (converted). In outline: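 Serum from the named species spiked to 10 μM and held 1 h at 37°C, then ultrafiltered through a 5000 Da cutoff device (45 min, 37°C, 1800g). Filtrate and unfiltered serum extracted and measured by LC-MS/MS; % bound = 100 − (Cu/Cs × 100).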

Data set [20] is described as follows: Apparent volume of distribution in Sprague-Dawley rat at 30 mg/kg, po administered via gavage measured under fasted conditions by LC-MS/MS analysis. Type of data set: ADME, organism-based. The arrangement: dose 30 mg/kg, route oral. The following applies: in vivo. Summed up:
as §1

A short description of data set [21]: Elimination half life in cynomolgus monkey at 5 mg/kg, iv administered as bolus injection by LC-MS/MS analysis. Type of data set: ADME, organism-based, Macaca fascicularis. The arrangement: dose 5 mg/kg, route intravenous. The conditions noted are these: in vivo, read-out: beta t1/2 (converted). Summed up: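 Cynomolgus monkeys (n = 3) received a nominal 5 mg/kg dose in 50 mM HEPES, TCEP-treated to prevent disulfide formation. Dosing was either an IV bolus via cephalic or saphenous vein or oral. Arterial cannula blood was collected into NEM-containing heparinized tubes for up to 9 days and analyzed by LC-MS/MS. Noncompartmental analysis gave t1/2 = 0.693/λz and F% = dose-normalized mean AUCinf p.o./i.v. ×100.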

A short description of data set [22]: AUC(0 to last) in Sprague-Dawley rat at 0.1 mg/kg, po administered via gavage measured under fasted conditions by LC-MS/MS analysis. The following applies: plasma. Type of data set: ADME, organism-based. More on the design: time 0 - last, dose 0.1 mg/kg, route oral. Summed up:
as §1

A short description of data set [23]: Half life in Sprague-Dawley rat at 30 mg/kg, iv administered as bolus injection measured under fasted conditions by LC-MS/MS analysis. It is filed as ADME, organism-based. More on the design: dose 30 mg/kg, route intravenous. The conditions noted are these: in vivo.

The values that follow come from ChEMBL document CHEMBL3526151, “Reversible disulfide formation of the glutamate carboxypeptidase II inhibitor E2072 results in prolonged systemic exposures in vivo” (Drug Metab Dispos, 2012).

For orientation: AUC(0-t) means exposure summed from dosing to a finite time, without extrapolation to infinity. As usually defined, the Vd is the apparent volume that relates the amount in the body to the concentration in plasma or blood. Broadly, the bioavailability is the share of a dose that reaches the circulation, judged against a reference dose that is usually intravenous. As a reminder, the Vd/F is the apparent distribution volume after extravascular dosing. As a reminder, the Tmax is the time from dosing to the highest level. For orientation: Cmax means the peak of the concentration-time curve.

Take `O=C(O)c1cccc(-c2cccc(CCS)c2C(=O)O)c1`: the AUC(0-t) came to 33.4 µg·h/mL in data set [1], 76.1 µg·h/mL in data set [10] and 0.268 µg·h/mL in [22]. Besides, the Vd in data set [2] was 0.21 L/kg; in [6], 0.2 L/kg. For the same compound, the bioavailability in data set [3] was 17.4%. In addition, the remaining at 1 h, 10 µM in data set [4], in [8] and in data set [18] was over 90% each time. The Vd/F in data set [5] was 1.65 L/kg; in [12], 1.44 L/kg; in data set [14], 2.98 L/kg; in data set [15] it was 0.79 L/kg; in data set [20], 2.39 L/kg. The Tmax in data set [7] was 1.03 h; in data set [11] it was 1.43 h. For the same compound, the half-life in [9] was 2.75 h; in data set [13], 2.3 h; in data set [17], 9.33 h; in data set [21], 23 h; in data set [23], 4.07 h. Further, the concentration in data set [16] peaked (Cmax) at 457 ng/g. Further, the fraction unbound at 1 h, 10 µM in data set [19] is 0.101.
